Reference: the M2OR odorant receptor database

Columns and labels:
Settings in all cases: stereoisomer not certain
OR51D1 (Homo sapiens) = target: T1, OR51D1 (Homo sapiens) (UniProt Q8NGF3)
T1 sequence (whole entry): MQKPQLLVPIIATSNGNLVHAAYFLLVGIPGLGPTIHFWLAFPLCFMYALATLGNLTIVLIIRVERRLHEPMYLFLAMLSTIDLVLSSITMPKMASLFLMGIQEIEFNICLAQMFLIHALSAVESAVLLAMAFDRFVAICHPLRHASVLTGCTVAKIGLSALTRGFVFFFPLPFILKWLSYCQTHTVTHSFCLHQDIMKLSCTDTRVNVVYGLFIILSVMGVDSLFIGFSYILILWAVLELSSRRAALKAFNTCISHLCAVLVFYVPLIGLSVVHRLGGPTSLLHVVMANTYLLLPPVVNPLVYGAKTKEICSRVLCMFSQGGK
How it was run: (§1)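 Assay methods differ from source to source, frequently being transient luciferase assays in mammalian cell lines. For each receptor–molecule pair, the label responsive (active) applies when the original authors judged the measured signal statistically different from baseline, and non-responsive (inactive) applies otherwise.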

OR51E1 (Homo sapiens) = target: T2, OR51E1 (Homo sapiens) (UniProt Q8TCB6)
T2 sequence (whole entry): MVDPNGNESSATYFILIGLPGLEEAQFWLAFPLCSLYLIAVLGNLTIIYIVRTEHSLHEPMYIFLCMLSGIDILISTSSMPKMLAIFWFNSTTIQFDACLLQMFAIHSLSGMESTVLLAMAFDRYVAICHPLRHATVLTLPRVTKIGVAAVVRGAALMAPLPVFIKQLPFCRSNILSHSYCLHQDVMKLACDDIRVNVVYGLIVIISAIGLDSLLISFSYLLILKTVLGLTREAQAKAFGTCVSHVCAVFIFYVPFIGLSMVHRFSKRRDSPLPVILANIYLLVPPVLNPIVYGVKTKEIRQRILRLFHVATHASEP
How it was run: as §1

OR51E2 (Homo sapiens) = target: T3, OR51E2 (Homo sapiens) (UniProt Q9H255)
T3 sequence (whole entry): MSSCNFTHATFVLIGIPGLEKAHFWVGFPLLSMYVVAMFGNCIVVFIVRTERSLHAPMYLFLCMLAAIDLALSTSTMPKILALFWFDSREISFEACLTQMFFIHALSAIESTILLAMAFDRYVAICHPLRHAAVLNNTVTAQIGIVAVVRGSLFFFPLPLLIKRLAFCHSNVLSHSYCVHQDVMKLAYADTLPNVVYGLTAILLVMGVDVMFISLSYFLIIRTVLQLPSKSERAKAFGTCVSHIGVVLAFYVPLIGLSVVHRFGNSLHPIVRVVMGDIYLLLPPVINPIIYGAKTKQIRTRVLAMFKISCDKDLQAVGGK
How it was run: as §1

OR51F1 (Homo sapiens) = target: T4, OR51F1 (Homo sapiens) (UniProt A6NGY5)
T4 sequence (whole entry): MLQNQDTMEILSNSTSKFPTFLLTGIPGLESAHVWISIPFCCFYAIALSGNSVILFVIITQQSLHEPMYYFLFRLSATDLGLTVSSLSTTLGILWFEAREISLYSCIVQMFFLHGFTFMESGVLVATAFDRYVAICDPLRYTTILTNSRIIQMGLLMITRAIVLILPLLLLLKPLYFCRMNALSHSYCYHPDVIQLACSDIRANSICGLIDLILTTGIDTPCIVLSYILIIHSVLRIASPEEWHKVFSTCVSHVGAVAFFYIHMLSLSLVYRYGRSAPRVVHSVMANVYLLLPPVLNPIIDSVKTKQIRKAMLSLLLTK
How it was run: as §1

OR51F2 (Homo sapiens) = target: T5, OR51F2 (Homo sapiens) (UniProt Q8NH61)
T5 sequence (whole entry): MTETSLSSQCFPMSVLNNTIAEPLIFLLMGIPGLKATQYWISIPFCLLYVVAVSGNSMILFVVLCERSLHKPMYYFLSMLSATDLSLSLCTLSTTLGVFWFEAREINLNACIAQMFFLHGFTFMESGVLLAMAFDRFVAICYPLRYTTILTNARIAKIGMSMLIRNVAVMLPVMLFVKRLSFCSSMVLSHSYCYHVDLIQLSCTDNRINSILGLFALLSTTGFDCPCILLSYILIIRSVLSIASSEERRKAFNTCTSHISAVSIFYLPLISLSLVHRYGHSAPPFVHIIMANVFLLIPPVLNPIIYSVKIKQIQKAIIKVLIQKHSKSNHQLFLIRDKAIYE
How it was run: as §1

OR51G1 (Homo sapiens) = target: T6, OR51G1 (Homo sapiens) (UniProt Q8NGK1)
T6 sequence (whole entry): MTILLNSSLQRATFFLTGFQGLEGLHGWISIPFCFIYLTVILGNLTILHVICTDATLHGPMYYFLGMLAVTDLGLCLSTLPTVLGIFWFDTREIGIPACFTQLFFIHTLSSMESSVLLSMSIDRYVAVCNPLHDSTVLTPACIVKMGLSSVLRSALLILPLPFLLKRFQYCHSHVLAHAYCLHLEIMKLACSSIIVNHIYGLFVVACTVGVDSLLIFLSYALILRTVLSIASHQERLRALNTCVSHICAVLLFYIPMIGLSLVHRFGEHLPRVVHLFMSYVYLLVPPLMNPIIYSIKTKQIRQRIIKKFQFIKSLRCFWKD
How it was run: as §1

OR51G2 (Homo sapiens) = target: T7, OR51G2 (Homo sapiens) (UniProt Q8NGK0)
T7 sequence (whole entry): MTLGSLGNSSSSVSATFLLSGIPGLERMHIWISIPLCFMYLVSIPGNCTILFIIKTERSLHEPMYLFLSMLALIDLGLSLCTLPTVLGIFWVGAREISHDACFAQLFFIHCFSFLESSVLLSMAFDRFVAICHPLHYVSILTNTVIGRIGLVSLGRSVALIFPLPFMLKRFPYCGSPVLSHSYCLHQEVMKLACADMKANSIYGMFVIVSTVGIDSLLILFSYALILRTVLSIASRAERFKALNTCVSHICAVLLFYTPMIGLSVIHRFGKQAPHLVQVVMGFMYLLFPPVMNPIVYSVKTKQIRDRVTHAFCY
How it was run: as §1

OR51I1 (Homo sapiens) = target: T8, OR51I1 (Homo sapiens) (UniProt Q9H343)
T8 sequence (whole entry): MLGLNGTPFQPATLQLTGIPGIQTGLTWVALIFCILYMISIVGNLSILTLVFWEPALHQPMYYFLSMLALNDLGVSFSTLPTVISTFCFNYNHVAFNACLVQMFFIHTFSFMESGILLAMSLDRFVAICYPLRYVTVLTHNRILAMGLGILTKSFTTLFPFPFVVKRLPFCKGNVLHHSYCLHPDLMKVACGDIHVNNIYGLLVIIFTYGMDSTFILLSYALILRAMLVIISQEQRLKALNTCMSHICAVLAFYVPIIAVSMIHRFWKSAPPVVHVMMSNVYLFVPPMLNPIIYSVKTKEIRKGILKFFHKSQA
How it was run: as §1

OR51I2 (Homo sapiens) = target: T9, OR51I2 (Homo sapiens) (UniProt Q9H344)
T9 sequence (whole entry): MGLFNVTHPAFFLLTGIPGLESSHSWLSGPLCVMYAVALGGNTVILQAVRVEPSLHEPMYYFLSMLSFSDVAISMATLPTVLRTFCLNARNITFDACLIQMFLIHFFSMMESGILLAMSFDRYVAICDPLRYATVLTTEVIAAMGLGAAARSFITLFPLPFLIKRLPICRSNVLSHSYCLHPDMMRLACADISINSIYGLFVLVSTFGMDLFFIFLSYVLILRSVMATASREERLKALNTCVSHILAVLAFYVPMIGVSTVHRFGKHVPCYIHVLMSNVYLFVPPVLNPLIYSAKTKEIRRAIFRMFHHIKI
How it was run: as §1

OR51J1 (Homo sapiens) = target: T10, OR51J1 (Homo sapiens) (UniProt Q9H342)
T10 sequence (whole entry): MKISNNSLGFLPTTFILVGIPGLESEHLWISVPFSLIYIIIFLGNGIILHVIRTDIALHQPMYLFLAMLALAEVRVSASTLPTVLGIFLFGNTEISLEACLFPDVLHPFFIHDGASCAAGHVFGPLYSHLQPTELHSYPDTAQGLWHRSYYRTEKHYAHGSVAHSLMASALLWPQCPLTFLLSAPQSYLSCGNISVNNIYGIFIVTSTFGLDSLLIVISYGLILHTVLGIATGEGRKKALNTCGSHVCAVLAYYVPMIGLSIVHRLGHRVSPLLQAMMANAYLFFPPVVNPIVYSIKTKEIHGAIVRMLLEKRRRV
How it was run: as §1

OR51L1 (Homo sapiens) = target: T11, OR51L1 (Homo sapiens) (UniProt Q8NGJ5)
T11 sequence (whole entry): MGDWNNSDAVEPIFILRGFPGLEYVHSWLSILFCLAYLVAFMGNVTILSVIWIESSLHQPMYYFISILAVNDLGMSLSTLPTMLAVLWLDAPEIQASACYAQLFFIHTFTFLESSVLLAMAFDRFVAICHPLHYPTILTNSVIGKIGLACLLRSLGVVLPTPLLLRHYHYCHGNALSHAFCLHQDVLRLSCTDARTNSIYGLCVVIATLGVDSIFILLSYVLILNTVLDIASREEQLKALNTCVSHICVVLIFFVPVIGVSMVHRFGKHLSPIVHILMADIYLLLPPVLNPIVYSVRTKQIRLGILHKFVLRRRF
How it was run: as §1

OR51M1 (Homo sapiens) = target: T12, OR51M1 (Homo sapiens) (UniProt Q9H341)
T12 sequence (whole entry): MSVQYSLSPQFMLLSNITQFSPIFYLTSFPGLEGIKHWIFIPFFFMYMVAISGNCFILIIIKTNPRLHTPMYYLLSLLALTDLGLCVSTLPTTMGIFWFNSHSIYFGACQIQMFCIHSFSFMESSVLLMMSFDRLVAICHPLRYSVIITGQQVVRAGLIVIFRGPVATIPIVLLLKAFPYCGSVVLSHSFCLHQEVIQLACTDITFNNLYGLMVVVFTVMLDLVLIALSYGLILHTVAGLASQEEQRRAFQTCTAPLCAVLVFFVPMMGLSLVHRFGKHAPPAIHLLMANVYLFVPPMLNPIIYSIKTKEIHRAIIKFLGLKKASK
How it was run: as §1

OR51Q1 (Homo sapiens) = target: T13, OR51Q1 (Homo sapiens) (UniProt Q8NH59)
T13 sequence (whole entry): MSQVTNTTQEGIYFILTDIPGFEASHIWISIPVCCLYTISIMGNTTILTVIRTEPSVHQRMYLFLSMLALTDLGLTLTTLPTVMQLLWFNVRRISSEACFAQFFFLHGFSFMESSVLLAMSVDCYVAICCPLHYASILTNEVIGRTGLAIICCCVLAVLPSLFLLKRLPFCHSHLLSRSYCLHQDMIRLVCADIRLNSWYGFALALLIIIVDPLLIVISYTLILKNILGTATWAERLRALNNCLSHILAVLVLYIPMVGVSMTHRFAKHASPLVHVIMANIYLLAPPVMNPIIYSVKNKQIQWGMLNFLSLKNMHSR
How it was run: as §1

OR51S1 (Homo sapiens) = target: T14, OR51S1 (Homo sapiens) (UniProt Q8NGJ8)
T14 sequence (whole entry): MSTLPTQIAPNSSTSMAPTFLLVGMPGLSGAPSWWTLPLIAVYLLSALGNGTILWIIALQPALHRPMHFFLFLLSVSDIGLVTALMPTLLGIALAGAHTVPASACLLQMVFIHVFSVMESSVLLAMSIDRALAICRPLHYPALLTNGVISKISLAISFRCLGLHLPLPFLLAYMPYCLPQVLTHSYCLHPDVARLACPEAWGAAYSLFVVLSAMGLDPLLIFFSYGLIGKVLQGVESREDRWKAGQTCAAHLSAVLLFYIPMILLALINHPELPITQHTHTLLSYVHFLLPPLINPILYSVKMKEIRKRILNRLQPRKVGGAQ
How it was run: as §1

OR51T1 (Homo sapiens) = target: T15, OR51T1 (Homo sapiens) (UniProt Q8NGJ9)
T15 sequence (whole entry): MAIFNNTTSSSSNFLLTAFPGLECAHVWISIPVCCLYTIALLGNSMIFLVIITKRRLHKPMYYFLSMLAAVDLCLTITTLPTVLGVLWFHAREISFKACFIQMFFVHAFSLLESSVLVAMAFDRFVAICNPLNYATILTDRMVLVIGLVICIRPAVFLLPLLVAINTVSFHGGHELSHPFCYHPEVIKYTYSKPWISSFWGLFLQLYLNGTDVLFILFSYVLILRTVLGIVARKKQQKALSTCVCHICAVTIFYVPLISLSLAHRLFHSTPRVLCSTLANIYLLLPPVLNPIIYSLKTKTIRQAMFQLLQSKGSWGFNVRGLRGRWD
How it was run: as §1

OR51V1 (Homo sapiens) = target: T16, OR51V1 (Homo sapiens) (UniProt Q9H2C8)
T16 sequence (whole entry): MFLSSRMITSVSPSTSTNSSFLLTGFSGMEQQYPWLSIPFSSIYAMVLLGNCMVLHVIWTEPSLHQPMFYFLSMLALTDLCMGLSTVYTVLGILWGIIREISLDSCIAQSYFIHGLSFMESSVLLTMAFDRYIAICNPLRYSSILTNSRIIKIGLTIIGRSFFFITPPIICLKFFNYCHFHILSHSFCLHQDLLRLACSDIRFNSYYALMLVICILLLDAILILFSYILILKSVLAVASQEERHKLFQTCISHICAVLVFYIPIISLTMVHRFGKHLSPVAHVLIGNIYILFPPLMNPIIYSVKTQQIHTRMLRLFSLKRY
How it was run: as §1

OR52A1 (Homo sapiens) = target: T17, OR52A1 (Homo sapiens) (UniProt Q9UKL2)
T17 sequence (whole entry): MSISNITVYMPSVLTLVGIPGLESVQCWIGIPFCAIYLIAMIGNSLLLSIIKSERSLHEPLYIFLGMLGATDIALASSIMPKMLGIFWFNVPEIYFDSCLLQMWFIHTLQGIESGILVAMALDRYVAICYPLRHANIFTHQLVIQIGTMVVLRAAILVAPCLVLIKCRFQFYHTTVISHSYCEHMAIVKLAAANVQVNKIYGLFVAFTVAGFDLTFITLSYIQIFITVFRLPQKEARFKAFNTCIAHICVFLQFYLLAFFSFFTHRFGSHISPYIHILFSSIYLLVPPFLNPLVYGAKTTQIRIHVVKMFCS
How it was run: as §1

OR52A4P (Homo sapiens) = target: T18, OR52A4P (Homo sapiens) (UniProt A6NMU1)
T18 sequence (whole entry): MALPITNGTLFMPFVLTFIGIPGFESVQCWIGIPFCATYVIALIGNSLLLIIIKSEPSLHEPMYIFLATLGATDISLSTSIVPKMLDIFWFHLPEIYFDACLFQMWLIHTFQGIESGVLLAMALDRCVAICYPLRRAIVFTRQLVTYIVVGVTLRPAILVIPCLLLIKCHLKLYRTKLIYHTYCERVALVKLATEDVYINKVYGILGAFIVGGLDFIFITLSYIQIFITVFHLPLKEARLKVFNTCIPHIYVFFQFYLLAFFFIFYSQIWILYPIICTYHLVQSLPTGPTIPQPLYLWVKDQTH
How it was run: as §1

Measured: odorant receptor agonist call

CCCCC(S)C(C)CO (stereo not drawn)
active: OR51T1 (Homo sapiens)
inactive: all other assays above
